pIC50: −log10 of the molar value.
Biological target: T1, Dual specificity protein phosphatase 22 (Homo sapiens, UniProt Q9NRW4)
T1 sequence (Q9NRW4 whole entry): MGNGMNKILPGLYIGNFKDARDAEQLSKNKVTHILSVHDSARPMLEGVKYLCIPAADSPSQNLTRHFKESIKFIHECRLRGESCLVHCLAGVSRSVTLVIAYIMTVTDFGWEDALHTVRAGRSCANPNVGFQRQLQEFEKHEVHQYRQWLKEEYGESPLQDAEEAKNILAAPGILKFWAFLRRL
Assay: Inhibition of GST-tagged human recombinant JSP1
Summary of the method: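 Fluorescence kinetic phosphatase assay: 30 nM purified recombinant GST-fused human JSP-1 in 50 mM Bis-Tris pH 6.5, 1 mM EDTA, 1 mM DTT, with 10 µM OMFP as substrate. Hydrolysis followed continuously at excitation 485/emission 535 nm for 3 min; initial rate taken from the linear region of the kinetic curve.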

| SMILES | pIC50 |
| --- | --- |
| Cc1ccc(-c2nc3ccc(NC(=O)N4CCCC(C(=O)NC5CCCC5)C4)cc3nc2-c2ccc(C)cc2)cc1 (stereo not drawn) | < 4.40 |
| CCN(CC)C(=O)C1CCCN(C(=O)Nc2ccc3nc(-c4ccccc4)c(-c4ccccc4)nc3c2)C1 (stereo not drawn) | < 4.40 |
| CCN(CC)C(=O)C1CCCN(C(=O)Nc2ccc3nc(-c4ccc(C)cc4)c(-c4ccc(C)cc4)nc3c2)C1 (stereo not drawn) | < 4.40 |
| O=C(NC1CCCCC1)C1CCCN(C(=O)Nc2ccc3nc(-c4ccc(F)cc4)c(-c4ccc(F)cc4)nc3c2)C1 (stereo not drawn) | < 4.40 |
| O=C(Nc1ccc2nc(-c3ccc(Br)cc3)c(-c3ccc(Br)cc3)nc2c1)N1CCCC(C(=O)N2CCCC2)C1 (stereo not drawn) | < 4.40 |
| COc1nc2ccc(NC(=O)N3CCCC(C(=O)N4CCCCC4)C3)cc2nc1OC (stereo not drawn) | < 4.00 |
| COc1nc2ccc(NC(=O)N3CCCC(C(=O)NC4CCCCC4)C3)cc2nc1OC (stereo not drawn) | < 4.00 |
| CC(C)NC(=O)C1CCCN(C(=O)Nc2ccc3nc(-c4ccco4)c(-c4ccco4)nc3c2)C1 (stereo not drawn) | < 4.40 |
| CCN(CC)C(=O)C1CCCN(C(=O)Nc2ccc3nc(-c4ccco4)c(-c4ccco4)nc3c2)C1 (stereo not drawn) | 4.92 |
| O=C(Nc1ccc2nc(-c3ccccc3)c(-c3ccccc3)nc2c1)N1CCCC(C(=O)N2CCCCC2)C1 (stereo not drawn) | < 4.40 |
| CN(C)C(=O)C1CCCN(C(=O)Nc2ccc3nc(-c4ccco4)c(-c4ccco4)nc3c2)C1 (stereo not drawn) | < 4.40 |
| CCNC(=O)C1CCCN(C(=O)Nc2ccc3nc(-c4ccco4)c(-c4ccco4)nc3c2)C1 (stereo not drawn) | < 4.40 |
| CCN(CC)C(=O)C1CCCN(C(=O)Nc2ccc3nc(-c4ccc(Br)cc4)c(-c4ccc(Br)cc4)nc3c2)C1 (stereo not drawn) | < 4.40 |
| CCN(CC)C(=O)C1CCCN(C(=O)Nc2ccc3nc(-c4ccc(F)cc4)c(-c4ccc(F)cc4)nc3c2)C1 (stereo not drawn) | < 4.40 |
| O=C(Nc1ccc2nc(-c3ccco3)c(-c3ccco3)nc2c1)N1CCCC(C(=O)N2CCCCC2)C1 (stereo not drawn) | 5.08 |

More lines, in order of rising pIC50, values ahead:

| pIC50 | SMILES |
| --- | --- |
| 5.08 | CC(C)CNC(=O)C1CCCN(C(=O)Nc2ccc3nc(-c4ccco4)c(-c4ccco4)nc3c2)C1 (stereo not drawn) |
| 5.09 | CC(C)(C)NC(=O)C1CCCN(C(=O)Nc2ccc3nc(-c4ccco4)c(-c4ccco4)nc3c2)C1 (stereo not drawn) |
| 5.26 | CCCCN(C)C(=O)C1CCCN(C(=O)Nc2ccc3nc(-c4ccco4)c(-c4ccco4)nc3c2)C1 (stereo not drawn) |
| 5.52 | O=C(NC1CCCC1)C1CCCN(C(=O)Nc2ccc3nc(-c4ccco4)c(-c4ccco4)nc3c2)C1 (stereo not drawn) |
| 5.55 | CCCCNC(=O)C1CCCN(C(=O)Nc2ccc3nc(-c4ccco4)c(-c4ccco4)nc3c2)C1 (stereo not drawn) |
| 5.60 | CCCN(CCC)C(=O)C1CCCN(C(=O)Nc2ccc3nc(-c4ccco4)c(-c4ccco4)nc3c2)C1 (stereo not drawn) |
| 5.63 | CCCCN(CC)C(=O)C1CCCN(C(=O)Nc2ccc3nc(-c4ccco4)c(-c4ccco4)nc3c2)C1 (stereo not drawn) |
| 5.65 | O=C(NC1CCCCC1)C1CCCN(C(=O)Nc2ccc3nc(-c4ccco4)c(-c4ccco4)nc3c2)C1 (stereo not drawn) |

— ChEMBL document CHEMBL1144617, “Quinoxalinylurea derivatives as a novel class of JSP-1 inhibitors” (Bioorg Med Chem Lett, 2007)
